Data as given in ChEMBL document CHEMBL4837191, “Prenylated Coumaric Acids from Artemisia scoparia Beneficially Modulate Adipogenesis” (J Nat Prod, 2021).
Activity calls are given as the source filed them. No cut-off for these calls is given here.

Legend:
Type in all cases: functional, cell-based
[1] = tested on: 3T3-L1; assay: Induction of adipogenic differentiation in mouse 3T3-L1 cells at 2.5 to 25 uM measured after 4 days by Oil Red O staining; conditions: dose 2.5-25 µM, time 4.0 day
[2] = tested on: 3T3-L1; assay: Inhibition of TNF-alpha induced lipolysis in mouse 3T3-L1 adipocytes assessed as reduction in glycerol release at 2.5 to 25 uM measured after 4 hrs by glycerol reagent based assay; conditions: dose 2.5-25 µM
In short: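 Mature 3T3-L1 adipocytes (full MDI: 0.5 mM IBMX, 1 µM DEX, 1.72 µM insulin), refed day 6, then compound (2.5, 10, 25 µM) or DMSO for 3 days. Overnight 0.75 nM TNFα (or BSA/PBS vehicle), then 4 h in low-glucose DMEM + 2% BSA with TNFα. Medium glycerol by Free Glycerol Reagent, normalized to BCA lysate protein.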

[3] = tested on: 3T3-L1; assay: Induction of adipogenic differentiation in mouse 3T3-L1 cells assessed as increase in AdipoQ mRNA expression by RT-PCR analysis; conditions: dose 2.5-25 µM
In short: (§1)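 3T3-L1 preadipocytes induced 2 days post-confluence with half-strength MDI (IBMX, DEX, insulin in high-glucose DMEM + 10% FBS); compound (2.5, 10, 25 µM, DMSO 1,000× stocks) added at induction and at day-3 feeding (DMEM + 10% FBS, 0.43 µM insulin). RNA harvested 4 days post-MDI; reverse-transcription qPCR, normalized to Nono; compared with DMSO controls.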

[4] = tested on: 3T3-L1; assay: Induction of adipogenic differentiation in mouse 3T3-L1 cells assessed as increase in FABP4 mRNA expression by RT-PCR analysis; conditions: dose 2.5-25 µM; in short: as §1
[5] = tested on: 3T3-L1; assay: Induction of adipogenic differentiation in mouse 3T3-L1 cells assessed as increase in PPARgamma mRNA expression by RT-PCR analysis; conditions: dose 2.5-25 µM; in short: as §1

| Compound | Activity [1] | inhibition [2] | Activity [3] | Activity [4] | Activity [5] |
| --- | --- | --- | --- | --- | --- |
| CC(=O)OC/C(C)=C\Cc1cc(/C=C/C(=O)O)cc(C/C=C(/C)CO)c1O | Active | Active | Active | Active | Active |
| CC(C)=CCc1cc(/C=C/C(=O)O)cc(C/C=C(\C)CO)c1O | Active | inactive | Active | Active | Active |
| CC(=O)OC/C(C)=C\Cc1cc(/C=C\C(=O)O)cc(C/C=C(/C)CO)c1O | Active | Active | Active | Active | Active |
| CC(C)=CCc1cc(/C=C/C(=O)O)cc(C/C=C(/C)CO)c1O | Active | inactive |  |  |  |
